Results collected from several papers.
Target: Platelet-derived growth factor receptor beta (PDGFRB, Homo sapiens, UniProt P09619)

Compound | effect on | method | concentration | remaining binding [%]
C[C@@H]1CN(c2ccc3ncc(-c4ccc5[nH]nc(C6CC6)c5c4)n3n2)C[C@H](C)O1 | binding | competition with immobilised ligand | 50 nM | 87
CC1CCCN1c1nccc(-c2cnn3ncccc23)n1 (stereo not shown) | binding |  | 1 µM | 100
CCN(CC)CCCCNc1ncc2cc(-c3cc(OC)cc(OC)c3)c(NC(=O)NC(C)(C)C)nc2n1 | cell-free assay | competition with immobilised ligand | 1 µM | 38
O=C(c1ccc(Nc2ncc(Cl)c(-c3ccc(Cl)s3)n2)cc1)N1CCC(N2CCCC2)CC1 | binding | competition with immobilised ligand | 1 µM | 0
CCN1CCN(Cc2ccc(C(=O)Nc3ccc(C)c(Oc4ccc5c(c4)CC(=O)N5)c3)cc2C(F)(F)F)CC1 | binding | competition with immobilised ligand | 1 µM | 0.85
CN(C)c1ncc(F)c(-c2cnn3ncccc23)n1 | binding |  | 1 µM | 100
COc1cnc(Nc2cccc(S(N)(=O)=O)c2)nc1N1CCN(c2ccccc2)CC1 | binding | competition with immobilised ligand | 1 µM | 87
Cc1cc(-n2nc(Cc3cc(F)cc(C(F)(F)F)c3)nc2C)ccc1C(N)=O | cell-free assay | competition with immobilised ligand | 1 µM | 98
O=C(Nc1c[nH]nc1C(=O)NC1CCNCC1)c1cc(F)cc(F)c1 | binding | competition with immobilised ligand | 1 µM | 100
CS(=O)(=O)NCC[C@H](NC(=O)c1cncc2c1cnn2-c1ccc(F)cc1)c1ccnc(S(C)(=O)=O)c1 | cell-free assay | competition with immobilised ligand | 1 µM | 100
CNC(=O)[C@@H]1CC[C@@H](n2c(-c3ccc4cnccc4c3)nc3ccc(C(=O)NCc4cccc(C(N)=O)c4)cc32)C1 | binding | competition with immobilised ligand | 1 µM | 100
N[C@@H]1CCN(c2nccc(-c3cnn4ncccc34)n2)C1 | binding |  | 1 µM | 100
FC(F)(F)c1ccc2c(c1)nc(-c1cccnc1)n2C1CC1 | cell-free assay | competition with immobilised ligand | 1 µM | 100
CN(c1nccc(-c2cnn3ncccc23)n1)C1CC1 | binding |  | 1 µM | 98
O=C(c1ccc(Nc2nccc(-c3cc4ccccc4s3)n2)cc1)N1CCC(N2CCCC2)CC1 | binding | competition with immobilised ligand | 1 µM | 11
CCC(=N\O)/C(C)=C/c1ccc(F)cc1 | cell-free assay | competition with immobilised ligand | 1 µM | 100
Cc1cnn2ncc(-c3ccnc(N(C)C)n3)c2c1 | binding |  | 1 µM | 100
C[C@@H]1CN(c2cc(-c3n[nH]c4ccc(OC5(C)CC5)cc34)ncn2)C[C@H](C)O1 | cell-free assay | competition with immobilised ligand | 0.1 µM | 73
COc1ncc2cc3ccccc3nc2c1C#N | cell-free assay | competition with immobilised ligand | 5 µM | 97
CC(=O)N1CCC(c2ccc(C(=O)NC(=N)N)cc2C(F)(F)F)CC1 | cell-free assay | competition with immobilised ligand | 1 µM | 100
CC(C)(C)c1ccc(-c2nc(CBr)nn2-c2cccc(O)c2)cc1 | cell-free assay | competition with immobilised ligand | 10 µM | 86
CC(=O)Nc1c(C(C)=O)c(=O)n(C)c2nc(-c3ccc(Cl)cc3Cl)c(-c3ccc(Cl)cc3)cc12 | cell-free assay | competition with immobilised ligand | 1 µM | 100
CN(C)c1nccc(-c2cnn3ncccc23)n1 | binding |  | 1 µM | 100
O=C(c1ccc(Nc2ncc(Cl)c(-c3cc4ccccc4s3)n2)cc1)N1CCC(N2CCCC2)CC1 | binding | competition with immobilised ligand | 1 µM | 1.9
Cc1nccc(COC(=O)N2C[C@@H]3[C@@H](CNC(=O)c4ccc5[nH]nnc5c4)[C@@H]3C2)n1 | cell-free assay | competition with immobilised ligand | 1 µM | 84
